# Measurements gathered from unrelated publications.
# Protocols differ between the studies behind these lines.
# Target: Serine/threonine-protein kinase 4 (STK4, Homo sapiens, UniProt Q13043)
# Residues used in one study (Q13043 1-487): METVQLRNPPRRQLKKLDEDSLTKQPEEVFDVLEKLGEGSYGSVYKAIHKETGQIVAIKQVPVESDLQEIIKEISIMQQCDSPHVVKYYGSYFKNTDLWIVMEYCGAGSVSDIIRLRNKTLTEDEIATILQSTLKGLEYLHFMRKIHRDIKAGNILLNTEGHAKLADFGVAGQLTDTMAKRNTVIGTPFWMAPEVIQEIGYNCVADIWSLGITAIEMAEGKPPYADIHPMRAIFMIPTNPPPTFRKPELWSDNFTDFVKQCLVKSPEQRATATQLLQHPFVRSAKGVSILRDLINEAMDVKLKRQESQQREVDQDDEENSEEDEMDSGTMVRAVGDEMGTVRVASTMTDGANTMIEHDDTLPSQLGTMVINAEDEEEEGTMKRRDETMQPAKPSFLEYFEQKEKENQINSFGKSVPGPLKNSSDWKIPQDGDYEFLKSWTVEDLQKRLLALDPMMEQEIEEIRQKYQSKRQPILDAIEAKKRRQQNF
SMILES,effect on,method,concentration,remaining binding [%]
Cc1cnc(Nc2ccc(C(=O)N3CCC(N4CCCC4)CC3)cc2)nc1-c1cc2ccccc2s1,binding,competition with immobilised ligand,1 µM,100
CCC(=O)N[C@H]1CC[C@@H](C(=O)N(C)c2ccc(-c3nc4ccccc4o3)cc2)C1,cell-free assay,competition with immobilised ligand,1 µM,100
O=C(Nc1c[nH]nc1C(=O)NC1CCNCC1)c1cc(F)cc(F)c1,binding,competition with immobilised ligand,1 µM,100
CC1CCCN1c1nccc(-c2cnn3ncccc23)n1 (centres unmarked),binding,,1 µM,98
CNC(=O)c1ccc(Nc2ncc(C(F)(F)F)c(NCc3nccnc3N(C)S(C)(=O)=O)n2)cc1,cell-free assay,competition with immobilised ligand,0.1 µM,97
c1cncc(-c2cccc(Nc3nccc(NC4CCCCC4)n3)c2)c1,binding,competition with immobilised ligand,10 µM,97
Cc1c[nH]c2nccc(Oc3c(F)cc(Nc4cc(Cl)nc(N)n4)cc3F)c12,cell-free assay,competition with immobilised ligand,0.1 µM,100
O=C(c1ccc(Nc2nccc(-c3cc4ccccc4s3)n2)cc1)N1CCC(N2CCCC2)CC1,binding,competition with immobilised ligand,1 µM,100
C[C@H]1CCN(c2nccc(-c3cnn4ncccc34)n2)C1,binding,,1 µM,82
O=C(NCCCC1CCCCC1)c1ccc(CNC(=O)c2cnn(-c3ccccc3)c2C(F)(F)F)cc1,cell-free assay,competition with immobilised ligand,0.1 µM,100
CNC(=O)[C@@H]1CC[C@@H](n2c(-c3ccc4cnccc4c3)nc3ccc(C(=O)NCc4cccc(C(N)=O)c4)cc32)C1,binding,competition with immobilised ligand,1 µM,81
COc1ncc2cc3ccccc3nc2c1C#N,cell-free assay,competition with immobilised ligand,5 µM,96
Cc1cnn2ncc(-c3ccnc(N(C)C)n3)c2c1,binding,,1 µM,97
O=C(NCCCN1CCOCC1)c1ccc(Nc2ncc(Cl)c(-c3ccc(Cl)s3)n2)cc1,binding,competition with immobilised ligand,1 µM,90
COc1ccnn2ncc(-c3ccnc(N(C)C)n3)c12,binding,,1 µM,100
Cc1c(C(=O)O)cc(-c2ccc(C3CCNCC3)cc2)c2ccc(-c3ccc(C(F)(F)F)cc3)cc12,binding,competition with immobilised ligand,1 µM,95
N[C@@H]1CCN(c2nccc(-c3cnn4ncccc34)n2)C1,binding,,1 µM,100
COc1cnc(Nc2cccc(S(N)(=O)=O)c2)nc1N1CCN(c2ccccc2)C(=O)C1,binding,competition with immobilised ligand,1 µM,98
F[C@@H]1CCN(c2nccc(-c3cnn4ncccc34)n2)C1,binding,,1 µM,91
CS(=O)(=O)c1cc(C2(NC(=O)c3cncc4c3cnn4-c3ccc(F)cc3)CC2)ccn1,cell-free assay,competition with immobilised ligand,1 µM,77
